Screening data: PubChem, The Scripps Research Institute Molecular Screening Center
Hits are enriched below; roughly 3% of the tested compounds scored in any of these assays.
TAAR1 ag: human TAAR1 agonists, primary screen, Fluo-8 calcium fluorescence, CHO RD-HGA16 cells. Trace amine-associated receptor 1 (Homo sapiens), Q96RJ0. 0.99% of 360,000 active. AID 624467, 2012. vehicle wells 0%, saturating PEA agonist 100%. activation, % at 3 µM;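 active = activation above the mean activation of all test compounds in the run plus 3 SD, cut at about 38% in these data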
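System: CHO RD-HGA16 cells carrying human TAAR1 plus Gα16; Incubation: 17-24 h seeding, 75 min 37 °C dye, 30 min RT; Measured by: Fluo-8 fluorescence, 5 s baseline then 140 s kinetic read; Control set: DMSO and PEA EC100; Replication: single well for each compound.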
CHRM4 agonist: human M4 muscarinic receptor agonists, primary screen, CHO-K1 cells, Fluo-8 calcium fluorescence. activation, % at 3 µM. CHO-K1 hM4/Gqi5; vehicle 0%, full acetylcholine response 100%. 0.14% of 360,000 active. AID 624127, 2012;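 active = activation above the run mean over all test wells plus 3 SD, cut at about 32% in these data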;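 also: peak over basal fluorescence ratio per well then scaled between controls; 0% = DMSO wells and 100% = acetylcholine at EC100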
Target sequence (P08173 whole entry, looked up): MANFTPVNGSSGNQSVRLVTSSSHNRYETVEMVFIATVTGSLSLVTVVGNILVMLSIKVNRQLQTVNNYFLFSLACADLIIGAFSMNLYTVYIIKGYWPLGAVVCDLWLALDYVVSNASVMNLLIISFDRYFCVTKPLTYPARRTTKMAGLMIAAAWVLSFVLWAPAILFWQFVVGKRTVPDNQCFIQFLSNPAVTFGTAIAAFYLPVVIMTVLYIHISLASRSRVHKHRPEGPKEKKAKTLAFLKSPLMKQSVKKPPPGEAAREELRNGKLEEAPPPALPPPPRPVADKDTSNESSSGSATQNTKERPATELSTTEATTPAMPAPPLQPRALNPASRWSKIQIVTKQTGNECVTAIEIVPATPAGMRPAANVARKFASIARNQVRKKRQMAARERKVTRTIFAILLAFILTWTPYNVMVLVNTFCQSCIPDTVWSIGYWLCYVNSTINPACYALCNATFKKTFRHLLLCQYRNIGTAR
TAAR1 antagonist: human TAAR1 antagonists, primary screen, Fluo-8 calcium fluorescence, CHO RD-HGA16 cells; Trace amine-associated receptor 1 (Homo sapiens), Q96RJ0; antagonist; inhibition, % at 3 µM; 1.5% of 360,000 active; AID 624466, 2012;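 active = inhibition above a per-plate cutoff, the mean inhibition of test compounds on that plate plus 3 SD, cut at about 49% in these data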;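 also: 0% = DMSO plus EC80 beta-PEA response and 100% = DMSO alone without agonist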
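test system = CHO RD-HGA16 cells bearing hTAAR1 | replication = singlicate | controls = DMSO-only wells and EC80 β-PEA-stimulated wells | reagent = EC80 β-phenethylamine stimulus | read-out basis = percent inhibition of PEA-evoked calcium signal, max/basal emission ratio | schedule = seeding 17-24 h prior, 75-min 37 °C, 30-min RT dye loading | signal = kinetic Fluo-8 calcium fluorescence measurement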
M4 antag: human M4 muscarinic receptor antagonists, primary screen, CHO cells, Fluo-8 calcium fluorescence. CHO-hM4 cells, ACh EC80. inhibition, % at 3 µM. 0.73% of 360,000 active. AID 624125, 2012;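 active = inhibition above its plate's cutoff, the mean inhibition of sample wells plus 3 SD, cut at about 27% in these data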;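 also: 0% = acetylcholine EC80 with DMSO and 100% = DMSO without agonist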
CHRM4 PAM: human M4 muscarinic receptor positive allosteric modulators, primary screen, CHO-K1 cells, Fluo-8 calcium fluorescence; Muscarinic acetylcholine receptor M4 (Homo sapiens), P08173; CHO-K1 hM4/Gqi5, ACh EC20; 0% = ACh EC20, 100% = maximal ACh; activation, % at 3 µM; 0.4% of 360,000 active; AID 624126, 2012;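 active = activation above its plate's cutoff, the mean activation of sample wells plus 3 SD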
* marks the source's active call; other numbers are inactive results; . = no result given.

SMILES | TAAR1 ag | CHRM4 agonist | TAAR1 antagonist | M4 antag | CHRM4 PAM
Cc1c(C(=O)Nc2ccc3c(c2)OCCO3)sc2nc(-c3ccccc3)cn12 | 10.5 | 30.4 | 64.4* | 33.6* | -11.2
COc1ccc(S(=O)(=O)N2CCCCCC2)cc1C(=O)NCc1ccco1 | 1.1 | 3.0 | -32.5 | -8.6 | -2.3
O=C(C(=O)N1CCN(C(=O)C2CCC2)CC1)c1cccc(C(F)(F)F)c1 | 0.3 | . | -11.3 | . | .
COC(=O)[C@]12CCCCC=C1N(Cc1ccc3c(c1)OCO3)C(=O)[C@H](CC(=O)NCc1ccc(OC)c(OC)c1)C2 | 14.2 | 20.7 | 58.8* | 10.1 | -12.5
O=C(NCC1CCCCC1)c1ccc([N+](=O)[O-])cc1 | 1.8 | -0.3 | 1.1 | -6.2 | 0.6
Cc1ccc(S(=O)(=O)N2C=CC(C(F)(F)F)=NCC2)cc1 | 5.8 | 1.5 | 5.2 | -14.2 | 18.4*
COc1ccc(CN(C)C(=O)C(Cc2ccccc2)NC(=O)c2ccccc2)cc1F (configuration not stated) | 14.4 | 19.1 | 73.3* | 20.6 | -12.2
O=C(Nc1ccc2c(c1)CCCN2C(=O)c1cccs1)c1c(F)cccc1F | -0.7 | 6.1 | 26.6 | 0.1 | 4.8
O=S1(=O)N[C@H](Cc2ccccc2)COc2cc(Br)ccc21 | -0.6 | . | -24.6 | . | .
Cc1cccc(C2(c3cccc(C)c3)CC2C(=O)Nc2ccc([N+](=O)[O-])cc2O)c1 (configuration not stated) | 2.9 | 6.8 | 58.0* | 27.2* | -13.1
CC(CN(C)C)CN1c2ccccc2Sc2ccccc21 (configuration not stated) | 5.9 | 9.1 | 25.8 | 82.1* | -18.0
O=[N+]([O-])c1ccc2nc(-c3ccc(Cl)cc3)n(OCc3ccccc3)c2c1 | 38.5* | 11.2 | 18.2 | -0.7 | 0.4
CCOC(=O)Cc1csc(SCC(=O)NC2CCC(C)CC2)n1 (configuration not stated) | -0.7 | 1.6 | -1.5 | -26.1 | 19.6*
COC(=O)C1=C(C)N(C)C(=NCc2cccc(C(F)(F)F)c2)NC1c1cccc(F)c1 (configuration not stated) | 21.5 | . | 27.3 | . | .
CN(C(=O)COC(=O)C1c2ccccc2Oc2ccccc21)C1CCS(=O)(=O)C1 (configuration not stated) | 3.8 | 1.3 | -20.8 | 94.9* | -14.7
O=C(Nc1ccccc1)OCCCc1ccccc1 | -1.8 | -2.2 | -16.0 | -6.0 | -0.8
CCCCCCCn1ccc(=N)cc1 | 2.4 | 0.5 | -1.7 | 14.2 | -10.7
CC(OC(=O)c1ccc([N+](=O)[O-])o1)C(=O)Nc1nc(-c2ccc(F)c(F)c2)cs1 (configuration not stated) | 6.0 | 12.5 | 58.6* | 16.6 | -14.7
CCc1cc(OCCCCNCc2ccccc2)ccc1Cl | 41.5* | 20.2 | 25.4 | 23.4 | -19.8
COC(=O)c1ccc(C(=O)OC)c(NC(=O)CN2CCN(c3ccccc3OC)CC2)c1 | 7.9 | 10.5 | 51.9* | 3.6 | -1.1
O=C(c1ccccc1)N1CCN(C(=O)c2ccc3c(c2)OCCO3)CC1 | -0.5 | 0.3 | -11.6 | 7.0 | -4.9
CC(=O)Nc1cccc(-c2ccnc3c2CC(C)(C(=O)Nc2ccc(C(C)C)cc2)O3)c1 (configuration not stated) | -0.1 | 2.0 | -25.5 | 3.0 | -3.3
O=C(c1ccc2c(c1)OCCO2)N1CCCCC1 | 3.3 | 1.1 | -0.1 | 0.1 | 26.9*
COc1cccc(/C=N/N2C(=O)CSC2=S)c1O | 0.3 | 0.8 | -8.0 | 9.9 | 2.5
CC(=O)c1cccc(NC(=O)c2cccc3c(-c4cnn(C)c4)coc23)c1 | 14.4 | 9.5 | 55.3* | -8.6 | 0.7
SMILES | TAAR1 ag | CHRM4 agonist | TAAR1 antagonist | M4 antag | CHRM4 PAM
c1coc(-c2nc3nc4ccccc4nc3n2CC2CCCO2)c1 (configuration not stated) | 12.6 | 9.0 | 29.3 | -8.5 | -0.7
Cc1cccc(S(=O)(=O)N2C[C@@H](O)COC[C@@H]3O[C@H](CC(=O)NCCCN4CCOCC4)CC[C@H]32)c1 | 2.7 | 1.1 | 5.9 | -10.3 | 3.0
Cc1ccc(NC(=O)CSc2nnc(-c3ccco3)n2N)cc1F | 40.8* | 1.7 | -32.8 | -1.1 | 4.9
O=C(c1c(F)cccc1Cl)N(Cc1ccco1)C1CCS(=O)(=O)C1 (configuration not stated) | 3.8 | 0.9 | -3.2 | 0.3 | 4.5
CN1CCCC(CN2c3ccccc3Sc3ccccc32)C1 (configuration not stated) | 18.2 | 10.0 | 3.9 | 86.5* | -17.7
CCN(CC)CC(O)CN1c2ccccc2Sc2ccccc21 (configuration not stated) | 3.9 | 5.0 | -2.5 | 14.7 | -18.0
Nc1ccn([C@@H]2O[C@H](C(=O)N[C@H](Cc3ccccc3)C(=O)Nc3ccc4scnc4c3)[C@@H](O)[C@H]2O)c(=O)n1 | 2.9 | . | -18.4 | . | .
O=C(O)CSc1cc(C(=O)c2ccccc2O)cn2c(=O)c3c4c(sc3nc12)CCCC4 | 2.3 | 0.7 | -15.7 | 8.9 | 32.7*
CC(=O)Nc1cccc(-c2nnc(-c3ccccc3)o2)c1 | 14.4 | 3.3 | -14.0 | 11.2 | -2.8
Cc1ccc(C)c(S(=O)(=O)N2CCN(C(=O)C3CCN(c4ncnc5sc(C)c(C)c45)CC3)CC2)c1 | 4.9 | 13.5 | 58.6* | 14.2 | -2.7
CC1(C(=O)NS(=O)(=O)c2cccc(C#N)c2)CCN1C(=O)c1cccc2ccccc12 (configuration not stated) | -0.1 | -0.5 | 7.3 | -12.6 | -1.3
COC(=O)C1=C(C)N(Cc2ccc(C(F)(F)F)cc2)C(=NCc2ccc(C(F)(F)F)cc2)NC1c1ccccc1 (configuration not stated) | 11.3 | . | 7.8 | . | .
Nc1nc(-c2ccc3c(c2)OCCO3)c(CC(=O)O)s1 | 4.3 | 3.2 | 1.4 | 3.2 | -0.2
COc1cc(NC(=O)c2nccnc2N)cc(C(=O)Nc2cccc(C(F)(F)F)c2)c1 | 1.9 | 2.2 | 35.3 | 4.1 | 0.9
O=C(Nc1ccccc1C(=O)N/N=C/c1ccco1)c1ccc(Cl)cc1 | 5.5 | 8.1 | 41.4 | -9.5 | 1.5
CCOC(=O)N1CCN(C(=O)c2ccc(CS(=O)c3cccc(C)c3)o2)CC1 (configuration not stated) | 3.7 | 1.4 | -20.9 | -3.1 | 4.0
CC(=O)c1sc2nc(-c3ccc(C)cc3)c3c(c2c1N)CCCC3 | 1.3 | -0.9 | -5.3 | -3.0 | -12.3
O=C(CN1C(=O)NC2(CCCC2)C1=O)OCc1ccc(Br)cc1 | -2.9 | 2.4 | 2.3 | -0.9 | -1.8
CC(C)NC(=O)C1(C)CN(S(C)(=O)=O)CC(=O)N1Cc1cccs1 (configuration not stated) | 1.9 | 2.0 | -28.1 | -3.0 | 25.1*
COc1cccc(C2=NOC(C(=O)N3CCOCC3)C2)c1 (configuration not stated) | 5.0 | 0.9 | 6.4 | 9.4 | 29.5*
